In ChEMBL document CHEMBL1136109, “Polymer-assisted solution-phase (PASP) parallel synthesis of an alpha-ketothiazole library as tissue factor VIIa inhibitors” (Bioorg Med Chem Lett, 2003):

Assays:
Coagulation factor X = Coagulation factor X (Homo sapiens, UniProt P00742); test: Inhibition of coagulation factor X
How it was run: (§1)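 Chromogenic enzyme assays: factor Xa, thrombin (IIa), or tissue factor/VIIa complex, each with its own specific chromogenic substrate. Activity was followed as the rise in absorbance at 405 nm from released p-nitroaniline as substrate was cleaved. Inhibition was taken as the reduced change in absorbance and expressed as IC50.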

[1] = target: Thrombin and coagulation factor VII (Homo sapiens) (UniProt P00734+P08709); test: Selectivity ratio for tissue factor VIIa and thrombin (IIa); format: protein assay
Prothrombin = Prothrombin (Homo sapiens, UniProt P00734); test: Inhibitory activity against thrombin (IIa); how it was run: as §1
Coagulation factor VII = target: T1, Coagulation factor VII (Homo sapiens, UniProt P08709); test: Inhibition of tissue coagulation factor VII; how it was run: as §1
T1 sequence (P08709 whole entry): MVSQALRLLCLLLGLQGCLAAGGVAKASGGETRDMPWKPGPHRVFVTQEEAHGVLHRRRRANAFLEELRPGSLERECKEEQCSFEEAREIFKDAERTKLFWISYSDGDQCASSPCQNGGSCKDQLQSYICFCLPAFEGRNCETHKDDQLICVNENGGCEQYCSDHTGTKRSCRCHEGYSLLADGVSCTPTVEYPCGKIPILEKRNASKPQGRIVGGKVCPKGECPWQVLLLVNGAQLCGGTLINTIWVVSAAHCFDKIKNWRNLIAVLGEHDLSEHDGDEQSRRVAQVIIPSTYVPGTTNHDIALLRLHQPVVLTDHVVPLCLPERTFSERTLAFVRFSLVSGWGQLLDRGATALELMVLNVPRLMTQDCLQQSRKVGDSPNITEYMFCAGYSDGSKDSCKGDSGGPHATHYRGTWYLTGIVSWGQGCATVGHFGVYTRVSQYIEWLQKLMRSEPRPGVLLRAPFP

Sequence of Coagulation factor X (P00742 41-179 limits assumed): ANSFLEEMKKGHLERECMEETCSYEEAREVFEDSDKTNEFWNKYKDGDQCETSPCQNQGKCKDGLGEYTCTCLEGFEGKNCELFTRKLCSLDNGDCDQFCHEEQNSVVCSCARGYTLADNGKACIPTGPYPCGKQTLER
Sequence of Coagulation factor X (P00742 235-488 limits assumed): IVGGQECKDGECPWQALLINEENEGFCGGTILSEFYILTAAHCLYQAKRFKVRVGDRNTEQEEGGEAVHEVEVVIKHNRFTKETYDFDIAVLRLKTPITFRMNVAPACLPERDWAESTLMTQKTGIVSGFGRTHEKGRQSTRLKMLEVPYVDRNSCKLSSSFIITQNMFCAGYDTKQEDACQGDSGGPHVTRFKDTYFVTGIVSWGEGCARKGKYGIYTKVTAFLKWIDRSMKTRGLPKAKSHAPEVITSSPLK

| Structure (SMILES) | IC50 (Coagulation factor X) [nM] | Ratio [1] | IC50 (Prothrombin) [nM] | IC50 (Coagulation factor VII) [nM] |
| --- | --- | --- | --- | --- |
| N=C(N)NCCC[C@H](NC(=O)[C@H](Cc1cccc(C(F)(F)F)c1)NC(=O)[C@@H](Cc1ccccc1)NS(=O)(=O)Cc1ccccc1)C(=O)c1nccs1 | 1000 | 106 | 84900 | 800 |
| N=C(N)NCCC[C@H](NC(=O)[C@H](CC(N)=O)NC(=O)[C@@H](Cc1ccccc1)NS(=O)(=O)Cc1ccccc1)C(=O)c1nccs1 | – | 58 | – | – |
| N=C(N)NCCC[C@H](NC(=O)[C@H](Cc1ccc(F)c(F)c1)NC(=O)[C@@H](Cc1ccccc1)NS(=O)(=O)Cc1ccccc1)C(=O)c1nccs1 | 210 | 70 | 11200 | 160 |
| Cc1cccc(C[C@H](NC(=O)[C@@H](Cc2ccccc2)NS(=O)(=O)Cc2ccccc2)C(=O)N[C@@H](CCCN=C(N)N)C(=O)c2nccs2)c1 | – | 71 | – | – |
| NC(N)=NCCC[C@H](NC(=O)[C@H](Cc1cccnc1)NC(=O)[C@@H](Cc1ccccc1)NS(=O)(=O)Cc1ccccc1)C(=O)c1nccs1 | 290 | – | 100000 | 200 |
| N=C(N)NCCC[C@H](NC(=O)[C@H](Cc1cccnc1)NC(=O)[C@@H](Cc1ccccc1)NS(=O)(=O)Cc1ccccc1)C(=O)c1nccs1 | – | 500 | – | – |
| Cc1ccccc1C[C@H](NC(=O)[C@@H](Cc1ccccc1)NS(=O)(=O)Cc1ccccc1)C(=O)N[C@@H](CCCNC(=N)N)C(=O)c1nccs1 | 330 | – | 21700 | 240 |
| CC[C@@H](C)[C@H](NC(=O)[C@@H](Cc1ccccc1)NS(=O)(=O)Cc1ccccc1)C(=O)N[C@@H](CCCN=C(N)N)C(=O)c1nccs1 | 380 | 64 | 19300 | – |
| Cc1ccccc1C[C@H](NC(=O)[C@@H](Cc1ccccc1)NS(=O)(=O)Cc1ccccc1)C(=O)N[C@@H](CCCN=C(N)N)C(=O)c1nccs1 | – | 90 | – | – |
| N#Cc1ccc(C[C@H](NC(=O)[C@@H](Cc2ccccc2)NS(=O)(=O)Cc2ccccc2)C(=O)N[C@@H](CCCNC(=N)N)C(=O)c2nccs2)cc1 | 900 | 147 | 50000 | 340 |
| Cc1cccc(C[C@H](NC(=O)[C@@H](Cc2ccccc2)NS(=O)(=O)Cc2ccccc2)C(=O)N[C@@H](CCCNC(=N)N)C(=O)c2nccs2)c1 | 160 | – | 12000 | 170 |
| N=C(N)NCCC[C@H](NC(=O)[C@H](Cc1cccc(F)c1)NC(=O)[C@@H](Cc1ccccc1)NS(=O)(=O)Cc1ccccc1)C(=O)c1nccs1 | 250 | 75 | 15000 | 200 |
| N=C(N)NCCC[C@H](NC(=O)[C@H](Cc1ccccc1F)NC(=O)[C@@H](Cc1ccccc1)NS(=O)(=O)Cc1ccccc1)C(=O)c1nccs1 | 210 | > 333 | > 30000 | 90 |
| N=C(N)NCCC[C@H](NC(=O)[C@H](Cc1cccc(Cl)c1)NC(=O)[C@@H](Cc1ccccc1)NS(=O)(=O)Cc1ccccc1)C(=O)c1nccs1 | 270 | 63 | 14600 | 230 |
| NC(=O)C[C@H](NC(=O)[C@@H](Cc1ccccc1)NS(=O)(=O)Cc1ccccc1)C(=O)N[C@@H](CCCN=C(N)N)C(=O)c1nccs1 | 2100 | – | 60000 | 1030 |
| N#CC[C@H](NC(=O)[C@@H](Cc1ccccc1)NS(=O)(=O)Cc1ccccc1)C(=O)N[C@@H](CCCNC(=N)N)C(=O)c1nccs1 | 2400 | 69 | 100000 | 1450 |
| N=C(N)NCCC[C@H](NC(=O)[C@H](Cc1ccccc1)NC(=O)[C@@H](Cc1ccccc1)NS(=O)(=O)Cc1ccccc1)C(=O)c1nccs1 | 27 | 95 | 4000 | 42 |
